From ChEMBL document CHEMBL4266041, “Hydroxybiphenylamide GroEL/ES Inhibitors Are Potent Antibacterials against Planktonic and Biofilm Forms of Staphylococcus aureus” (J Med Chem, 2018)
Activity calls are given as the source filed them. The rule behind the calls is not given here.

Columns and labels:
Klebsiella pneumoniae = test: Antibacterial activity against Klebsiella pneumoniae ATCC 13883 after 6 to 8 hrs by bacterial proliferation assay; type: functional, organism-based
Outline: (§1)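 Bacterial growth inhibition in liquid culture. The highest concentration tested was 100 µM. The mean was back-calculated from the average log value. Values above the top concentration were set 0.1 log unit higher.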

Staphylococcus aureus [1] = test: Antibacterial activity against methicillin-resistant Staphylococcus aureus ATCC BAA-44 after 6 to 8 hrs by bacterial proliferation assay; type: functional, organism-based; details: Staphylococcus aureus, ATCC BAA-44
Enterobacter cloacae = test: Antibacterial activity against Enterobacter cloacae subsp. cloacae ATCC 13047 after 24 hrs by bacterial proliferation assay; type: functional, organism-based; details: subsp. cloacae ATCC 13047, 24 h; outline: as §1
Enterococcus faecium = test: Antibacterial activity against Enterococcus faecium ATCC 19434 after 24 hrs by bacterial proliferation assay; type: functional, organism-based; details: ATCC 19434, 24 h
Staphylococcus aureus [2] = test: Bactericidal activity against planktonic growth of Staphylococcus aureus Rosenbach ATCC 25923 preincubated for 24 hrs followed by compound wash out and measured after 24 hrs; type: functional, organism-based
Staphylococcus aureus [3] = test: Ratio of EC50 for bactericidal activity against Staphylococcus aureus Rosenbach ATCC 25923 in biofilms to EC50 for planktonic growth of Staphylococcus aureus Rosenbach ATCC 25923; type: functional
Acinetobacter baumannii = test: Antibacterial activity against Acinetobacter baumannii ATCC 19606 after 24 hrs by bacterial proliferation assay; type: functional, organism-based; details: ATCC 19606 = CIP 70.34 = JCM 6841, 24 h; outline: as §1
E. coli GroEL/ES [4] = biological target: T1, E. coli GroEL/ES (Escherichia coli, UniProt P0A6F5); test: Inhibition of Escherichia coli GroEL expressed in Escherichia coli DH5alpha/Escherichia coli GroES expressed in Escherichia coli BL21 (DE3) assessed as reduction in GroEL/GroES-mediated denatured rhodanese refolding after 45 mins by spectrometric analysis
T1 sequence (P0A6F5 whole entry, looked up): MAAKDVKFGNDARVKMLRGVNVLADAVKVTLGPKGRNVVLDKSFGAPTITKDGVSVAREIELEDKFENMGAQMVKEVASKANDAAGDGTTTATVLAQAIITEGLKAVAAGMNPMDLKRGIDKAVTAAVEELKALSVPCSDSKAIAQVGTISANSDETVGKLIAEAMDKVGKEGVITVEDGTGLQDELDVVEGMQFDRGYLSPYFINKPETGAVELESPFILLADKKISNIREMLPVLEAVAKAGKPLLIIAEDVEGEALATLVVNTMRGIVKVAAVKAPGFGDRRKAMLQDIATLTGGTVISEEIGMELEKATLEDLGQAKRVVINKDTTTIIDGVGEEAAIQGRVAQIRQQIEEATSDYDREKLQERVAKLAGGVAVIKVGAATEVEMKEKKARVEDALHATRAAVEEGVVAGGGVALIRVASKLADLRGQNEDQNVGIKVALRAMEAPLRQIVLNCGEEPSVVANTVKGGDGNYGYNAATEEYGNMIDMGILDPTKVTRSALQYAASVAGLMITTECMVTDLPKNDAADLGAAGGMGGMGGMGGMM
Outline: (§2)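 Uses E. coli GroEL/ES with a denatured MDH or rhodanese reporter. GroEL first forms a binary complex with the denatured reporter. Refolding is started by adding ATP and GroES, then reporter enzyme activity is read. DMSO is the negative control. IC50 values from replicate curves are log-averaged after ROUT outlier screening.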

[5] = Cytotoxicity against human THLE3 cells assessed as reduction in cell viability after 48 hrs by Alamar Blue reporter assay; details: 48 h
HEK293 = test: Cytotoxicity against HEK293 cells assessed as reduction in cell viability after 48 hrs by Alamar Blue reporter assay; details: human, hek293, 48 h
[6] = biological target: T2, Thiosulfate sulfurtransferase (Homo sapiens, UniProt Q16762); test: Inhibition of refolded rhodanese (unknown origin) preincubated with Escherichia coli GroEL/GroES for 60 mins in absence of compound followed by compound addition by spectrometric analysis
T2 sequence (Q16762 whole entry): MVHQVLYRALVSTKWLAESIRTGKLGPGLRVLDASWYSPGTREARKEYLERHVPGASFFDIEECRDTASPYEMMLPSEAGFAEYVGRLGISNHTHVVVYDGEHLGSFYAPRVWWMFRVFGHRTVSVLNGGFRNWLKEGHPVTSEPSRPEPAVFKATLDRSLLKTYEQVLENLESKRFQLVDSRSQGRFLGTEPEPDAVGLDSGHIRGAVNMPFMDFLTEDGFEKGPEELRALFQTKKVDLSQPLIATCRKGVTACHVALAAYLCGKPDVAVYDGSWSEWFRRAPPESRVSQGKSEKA

Staphylococcus aureus [7] = test: Antibiofilm activity against Staphylococcus aureus Rosenbach ATCC 25923 after 24 hrs by crystal-violet based UV-Vis spectroscopy; type: functional, organism-based; details: Rosenbach ATCC 25923, 24 h
Outline: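 ATCC 25923 colony grown overnight in TSB at 37°C with shaking, precultured 1 h in TSB + 0.5% glucose, then diluted to OD600 0.01. Incubated stagnant at 37°C for 24 h with compound (100 µM–46 nM, 3-fold, DMSO), alongside bacteria-free baseline plates. Wells washed, crystal violet stained 15 min, developed in MeOH:AcOH:H2O, A595.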

E. coli GroEL/ES [8] = biological target: T1, E. coli GroEL/ES; test: Inhibition of Escherichia coli GroEL expressed in Escherichia coli DH5alpha/Escherichia coli GroES expressed in Escherichia coli BL21 (DE3) assessed as reduction in GroEL/GroES-mediated denatured MDH refolding after 20 to 40 mins by spectrometric analysis; outline: as §2
Staphylococcus aureus [9] = test: Bactericidal activity against Staphylococcus aureus Rosenbach ATCC 25923 in biofilms preincubated for 24 hrs followed by compound wash out and measured after 24 hrs; type: functional, organism-based
Outline: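 ATCC 25923 preculture (TSB + 0.5% glucose, OD600 0.01) grown stagnant 24 h at 37°C to form biofilm, without compound. Wells washed 3× with PBS, then fresh TSB added with compound (100 µM–46 nM, 3-fold, DMSO) for 24 h at 37°C. Washed again, then recovered in fresh TSB 24 h at 37°C.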

Staphylococcus aureus [10] = test: Antibacterial activity against Staphylococcus aureus ATCC 25923 after 6 to 8 hrs by bacterial proliferation assay; type: functional, organism-based
Pseudomonas aeruginosa = test: Antibacterial activity against Pseudomonas aeruginosa ATCC 10145 after 24 hrs by bacterial proliferation assay; type: functional, organism-based; details: ATCC 10145, 24 h; outline: as §1
[11] = Inhibition of refolded MDH (unknown origin) preincubated with Escherichia coli GroEL/GroES for 45 mins in absence of compound followed by compound addition and measured for 20 to 35 mins by spectrometric analysis
HSP60/HSP10 = HSP60/HSP10 (Homo sapiens, UniProt P10809); test: Inhibition of human N-terminal octa-His-tagged HSP60 expressed in Escherichia coli Rosetta(DE3) pLysS/human HSP10 expressed in Escherichia coli Rosetta(DE3) assessed as reduction in HSP60/HSP10-mediated denatured MDH refolding after 40 to 60 mins by spectrometric analysis
HSP60/HSP10, sequence (P10809 whole entry): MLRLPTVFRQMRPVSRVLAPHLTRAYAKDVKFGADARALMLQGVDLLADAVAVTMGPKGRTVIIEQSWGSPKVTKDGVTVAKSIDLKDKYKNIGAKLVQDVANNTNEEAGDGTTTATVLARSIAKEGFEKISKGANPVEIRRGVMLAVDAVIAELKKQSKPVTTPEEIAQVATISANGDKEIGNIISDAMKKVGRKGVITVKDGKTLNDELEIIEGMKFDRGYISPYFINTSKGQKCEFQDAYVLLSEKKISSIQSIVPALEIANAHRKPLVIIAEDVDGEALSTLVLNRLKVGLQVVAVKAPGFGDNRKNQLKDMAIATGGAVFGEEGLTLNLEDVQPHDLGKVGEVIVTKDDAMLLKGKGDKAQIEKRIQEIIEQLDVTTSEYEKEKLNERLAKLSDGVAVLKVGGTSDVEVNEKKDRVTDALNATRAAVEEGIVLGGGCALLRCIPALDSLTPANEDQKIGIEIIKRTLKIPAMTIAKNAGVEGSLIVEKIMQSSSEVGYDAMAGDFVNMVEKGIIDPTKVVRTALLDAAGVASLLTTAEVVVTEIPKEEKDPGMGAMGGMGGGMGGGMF
HSP60/HSP10, sequence (P61604 whole entry, further chain): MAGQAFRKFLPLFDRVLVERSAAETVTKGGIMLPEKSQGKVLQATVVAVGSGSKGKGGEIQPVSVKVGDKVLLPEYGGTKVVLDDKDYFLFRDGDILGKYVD
Outline: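 Human HSP60/10 refolding of denatured MDH, run the same way as the GroEL/ES-dMDH assay. A binary complex of chaperonin and denatured MDH is formed, and refolding is started with ATP and HSP10. MDH activity is the read-out. DMSO is the negative control. IC50 values from replicate curves are log-averaged after ROUT outlier screening.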

[12] = Therapeutic index, ratio of CC50 for HEK293 cells to EC50 for methicillin-resistant Staphylococcus aureus ATCC BAA-44; type: toxicity; details: human, read-out: Ratio CC50/EC50
Outline: (§3)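 Ratio of human-cell CC50 to MRSA (ATCC BAA-44) EC50. […] EC50 comes from inhibition of MRSA proliferation in liquid culture. Replicate values were log-transformed, screened for outliers (ROUT, Q 10%), then averaged and back-calculated. Values above 100 µM were entered as 126 µM.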

[13] = Therapeutic index, ratio of CC50 for human THLE3 cells to EC50 for methicillin-resistant Staphylococcus aureus ATCC BAA-44; type: toxicity; details: read-out: Ratio CC50/EC50; outline: as §3
Staphylococcus aureus [14] = test: Antibacterial activity against methicillin-resistant Staphylococcus aureus ATCC BAA-44 precultured for 24 hrs passage with compound followed by subculture in presence of compound for 12 days serial passage; type: functional, organism-based
Outline: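 Cells from the first well with OD600 >0.2 were sub-cultured 24 h in a fresh compound dilution series. Serial passage ran for 12 days, with EC50 determined after each passage. Averages are from triplicate analyses.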

Row | Compound | EC50 (Klebsiella pneumoniae) | EC50 (Staphylococcus aureus [1]) | EC50 (Enterobacter cloacae) | EC50 (Enterococcus faecium) | EC50 (Staphylococcus aureus [2]) | Ratio EC50 (Staphylococcus aureus [3]) | EC50 (Acinetobacter baumannii) | IC50 (E. coli GroEL/ES [4]) | CC50 [5] | CC50 (HEK293) | IC50 [6] | EC50 (Staphylococcus aureus [7]) | IC50 (E. coli GroEL/ES [8]) | EC50 (Staphylococcus aureus [9]) | EC50 (Staphylococcus aureus [10]) | EC50 (Pseudomonas aeruginosa) | IC50 [11] | IC50 (HSP60/HSP10) | selectivity ratio [12] | selectivity ratio [13] | further results
1 | O=C(Nc1ccc(Sc2nc3ccccc3s2)c(Cl)c1)c1cccc(Br)c1O | > 100 µM | 0.71 µM | > 100 µM | 24 µM | 0.45 µM | 5 - 15 | 2.9 µM | 3.8 µM | 19 µM | 64 µM | > 100 µM | 1 µM | 9.5 µM | 5.6 µM | 0.45 µM | > 100 µM | > 63 µM | – | – | – | –
2 | O=C(Nc1ccc(Sc2nc3ccccc3s2)cc1)c1ccccc1O | > 100 µM | 0.41 µM | > 100 µM | 67 µM | 0.2 µM | 5 - 15 | > 100 µM | 87 µM | 33 µM | 74 µM | > 100 µM | 0.91 µM | 40 µM | 2 µM | 0.2 µM | > 100 µM | > 63 µM | > 100 µM | – | – | –
3 | O=C(Nc1ccc(Sc2nc3ccccc3s2)cc1)c1cc(Br)cc(Br)c1O | > 100 µM | 0.52 µM | > 100 µM | 0.88 µM | 0.44 µM | 5 - 15 | > 100 µM | 1.3 µM | 20 µM | 66 µM | > 100 µM | 0.54 µM | 2.7 µM | 2.3 µM | 0.44 µM | > 100 µM | 8.4 µM | – | > 50 | > 50 | –
4 | O=C(Nc1ccccc1)c1cc(Br)cc(Br)c1O [METABROMSALAN] | > 100 µM | 2 µM | > 100 µM | > 100 µM | – | – | > 100 µM | > 100 µM | 25 µM | 34 µM | > 100 µM | – | 61 µM | – | 1.2 µM | > 100 µM | 51 µM | – | > 50 | > 50 | –
5 | O=C(Nc1cccc(Cl)c1)c1cc(Br)cc(Br)c1O | 95 µM | 1.1 µM | 78 µM | 73 µM | – | – | 46 µM | 47 µM | 9.2 µM | 18 µM | > 100 µM | – | 24 µM | – | 0.66 µM | > 100 µM | 27 µM | – | > 50 | > 50 | –
6 | O=C(Nc1cccc(Cl)c1)c1cc(Br)ccc1O | > 100 µM | 0.53 µM | > 100 µM | > 100 µM | 0.46 µM | 5 - 15 | > 100 µM | > 100 µM | 4.1 µM | 15 µM | > 100 µM | 0.44 µM | > 100 µM | 6.9 µM | 0.46 µM | > 100 µM | > 63 µM | > 100 µM | – | – | Activity (Staphylococcus aureus [14]): Active
7 | CN[C@H](CC(C)C)C(=O)N[C@H]1C(=O)N[C@@H](CC(N)=O)C(=O)N[C@H]2C(=O)N[C@H]3C(=O)N[C@H](C(=O)N[C@H](C(=O)O)c4cc(O)cc(O)c4-c4cc3ccc4O)[C@H](O)c3ccc(c(Cl)c3)Oc3cc2cc(c3O[C@@H]2O[C@H](CO)[C@@H](O)[C@H](O)[C@H]2O[C@H]2C[C@](C)(N)[C@H](O)[C@H](C)O2)Oc2ccc(cc2Cl)[C@H]1O [VANCOMYCIN] | > 100 µM | 0.52 µM | > 100 µM | 0.6 µM | 0.67 µM | – | > 100 µM | > 100 µM | > 100 µM | > 100 µM | > 100 µM | 0.54 µM | > 100 µM | > 100 µM | 0.67 µM | > 100 µM | > 63 µM | > 100 µM | – | – | –
8 | COc1c(Br)cc(Br)cc1C(=O)Nc1cccc(Cl)c1 | > 100 µM | > 100 µM | > 100 µM | > 100 µM | – | – | > 100 µM | > 100 µM | > 100 µM | > 100 µM | > 100 µM | – | > 100 µM | – | 46 µM | > 100 µM | > 63 µM | > 100 µM | – | – | –
9 | O=C(Nc1ccccc1)c1cccc(Br)c1O | > 100 µM | 10 µM | > 100 µM | > 100 µM | – | – | > 100 µM | > 100 µM | 56 µM | 82 µM | > 100 µM | – | > 100 µM | – | 6.4 µM | > 100 µM | > 63 µM | > 100 µM | – | – | –
10 | O=C(Nc1ccc(Sc2nc3ccccc3s2)c(Cl)c1)c1cc(Br)cc(Br)c1 | > 100 µM | > 100 µM | > 100 µM | > 100 µM | – | – | > 100 µM | > 100 µM | > 100 µM | > 100 µM | > 100 µM | – | > 100 µM | – | > 100 µM | > 100 µM | > 63 µM | > 100 µM | – | – | –
11 | O=C(Nc1ccc(Sc2nc3ccccc3s2)cc1)c1cc(Br)ccc1O | > 100 µM | 0.14 µM | > 100 µM | 19 µM | – | – | > 100 µM | 30 µM | 12 µM | 42 µM | > 100 µM | – | 38 µM | – | 0.12 µM | > 100 µM | > 63 µM | > 100 µM | – | – | –
12 | O=C(Nc1ccc(Sc2nc3ccccc3s2)c(Cl)c1)c1cc(Br)cc(Br)c1O | > 100 µM | 0.55 µM | > 100 µM | 0.52 µM | 0.36 µM | 5 - 15 | 66 µM | 1.5 µM | 14 µM | 76 µM | > 100 µM | 0.72 µM | – | 2.4 µM | 0.36 µM | > 100 µM | 6.8 µM | – | > 50 | > 50 | Activity (Staphylococcus aureus [14]): Active
